Sampled rows, rich in hits. Any-hit rate of the full collection: about 3.5%.
MITF TRPM1 HTS – activators of MITF-driven TRPM1 promoter activity in SK-MEL-5 cells; SK-MEL-5 TRPM1-promoter luciferase, 24 h; % of positive control, neutral wells = 0; activation, % at 12.5 µM; 0.75% of 300,000 active;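 active = mean activation of at least 80% with every replicate also reaching 80%; inconclusive = mean reaches 80% but some replicate falls short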
Wnt bcat act – activators of Wnt/beta-catenin signaling | Wnt/beta-catenin reporter cell assay, activator, plate reader | activation, % at 9.35 µM | 1.2% of 300,000 active | AID 743398; in the data active = activation above about 30%, passing the limit was not always enough; inconclusive = no clear call, values can overlap the other calls
ERAP1 inh – ERAP1 (human) enzyme inhibition. recombinant ERAP1, Leu-AMC fluorescence, 60 min. inhibition, % at 10.7 µM. 0.15% of 340,000 active;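 active = mean replicate inhibition of at least 30%, or all replicates individually reaching that 30% level; inactive = mean below 30% and not every replicate reaching it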
Target sequence (Q9NZ08 whole entry, looked up): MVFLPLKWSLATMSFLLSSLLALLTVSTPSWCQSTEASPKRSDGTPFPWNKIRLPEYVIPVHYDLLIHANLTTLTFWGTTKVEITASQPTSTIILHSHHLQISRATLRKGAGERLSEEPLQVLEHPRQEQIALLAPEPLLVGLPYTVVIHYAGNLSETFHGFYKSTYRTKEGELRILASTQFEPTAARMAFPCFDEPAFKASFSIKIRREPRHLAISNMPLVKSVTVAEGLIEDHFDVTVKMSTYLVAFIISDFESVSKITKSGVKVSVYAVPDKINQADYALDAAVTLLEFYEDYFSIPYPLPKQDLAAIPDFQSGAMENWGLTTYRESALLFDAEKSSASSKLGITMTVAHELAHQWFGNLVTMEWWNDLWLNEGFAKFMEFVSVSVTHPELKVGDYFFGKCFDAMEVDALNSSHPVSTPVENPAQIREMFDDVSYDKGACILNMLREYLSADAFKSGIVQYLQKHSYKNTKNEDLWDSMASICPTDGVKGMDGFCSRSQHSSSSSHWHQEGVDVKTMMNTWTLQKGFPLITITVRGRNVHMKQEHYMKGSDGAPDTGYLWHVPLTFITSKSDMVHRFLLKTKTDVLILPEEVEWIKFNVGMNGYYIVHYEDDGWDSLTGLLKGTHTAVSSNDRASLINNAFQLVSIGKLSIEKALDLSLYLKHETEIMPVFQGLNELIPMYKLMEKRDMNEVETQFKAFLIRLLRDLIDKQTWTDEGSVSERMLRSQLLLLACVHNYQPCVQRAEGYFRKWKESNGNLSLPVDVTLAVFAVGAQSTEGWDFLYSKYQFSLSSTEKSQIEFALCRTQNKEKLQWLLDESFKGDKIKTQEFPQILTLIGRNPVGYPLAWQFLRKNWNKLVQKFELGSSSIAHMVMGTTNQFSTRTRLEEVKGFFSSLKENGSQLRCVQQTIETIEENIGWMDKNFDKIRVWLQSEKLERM
Cneo AK release – Cryptococcus neoformans lysis via adenylate kinase release; 0.2% of 360,000 active; C. neoformans lysis, adenylate kinase release luminescence, 4 h; normalised: neutral wells 0, clomiphene wells 100; lysis activity, % at 15 µM;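 active = mean lysis activity across replicates of at least 80%, whatever share of replicates individually reach that level; inactive = mean lysis activity below 80%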
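Material – log-phase Cryptococcus neoformans yeast cells · Input – 5 × 10^6 yeast cells/mL · Medium – fresh YPD growth medium · Doses – single compound concentration per well · Timing – static 4 h at 37 °C with compound, 1 h detection · Detection – adenylate kinase release luminescence · Read-out – signal increase indicating cell lysis · Control set – Clomiphene as positive lysis control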
esBAF inh – blocks esBAF chromatin remodeling in mouse ES cells; reporter increase, % at 12.5 µM; 2% of 350,000 active; Bmi1-luciferase knock-in reporter, 24 h; 100% = twice the neutral-well signal; in the data active = activation above about 40%; inconclusive = no clear call, values can overlap the other calls;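 also: a rise in the Bmi1 reporter signal indicates esBAF inhibition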
HIV Env fusion – blocks HIV Env-driven cell-cell fusion | HeLa-JRFL Env/CEM21 cell fusion, luciferase | inhibition, % at 12.3 µM | 1.1% of 360,000 active;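 active = mean replicate inhibition score of at least 50 and every replicate individually at or above 50; inconclusive = only one of the two criteria met; inactive = mean below 50 and not all replicates reaching 50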
Large screens that a line does not name were inactive; ! = not active in a repeat; [ ] = remark or other dose.

CC1CCN(C(=O)CN(Cc2ccc(Cl)cc2)S(C)(=O)=O)CC1	none
COc1ccc(C#Cc2ccc([C@H]3[C@H]4CN(C(=O)c5ccncc5)CCCCN4[C@H]3CO)cc2)cc1	none (no result: MITF TRPM1 HTS, Wnt bcat act, HIV Env fusion)
O=C(Nc1ccc(N2CCOCC2)c(Cl)c1)c1ccc(Br)o1	MITF TRPM1 HTS 105.5, Wnt bcat act 52.9, esBAF inh 60.4 (no result: ERAP1 inh)
C[C@H]1CCCCO[C@@H](CN(C)Cc2ccc(C(F)(F)F)cc2)[C@@H](C)CN([C@@H](C)CO)C(=O)c2cc(NC(=O)Nc3cccc4ccccc34)ccc2O1	HIV Env fusion 61.4[16.7 µM] (no result: MITF TRPM1 HTS, Wnt bcat act, ERAP1 inh)
Cc1ccc2c(c1)[C@H]1[C@H](CO2)[C@H](c2ccccc2)[C@]2(C)C(=O)N(CC3CCCO3)CC(=O)N12 (stereo partly specified)	HIV Env fusion 110.0
O=C(C[C@@H]1CC[C@H](NC(=O)c2ccncc2)[C@H](CO)O1)NCC1CC1	none (no result: MITF TRPM1 HTS, Wnt bcat act)
Cc1noc(C)c1S(=O)(=O)Nc1ccc2c(c1)C(=O)N([C@@H](C)CO)C[C@@H](C)[C@H](CN(C)C(=O)Nc1ccc3c(c1)OCO3)OCCCC[C@H](C)O2	none (no result: MITF TRPM1 HTS, Wnt bcat act)
O=C(N[C@@H]1CC[C@H](CCn2cc(-c3ccccn3)nn2)O[C@@H]1CO)c1cccnc1	none (no result: MITF TRPM1 HTS, Wnt bcat act)
CCNC(=O)Nc1ccc2c(c1)C(=O)N(C)[C@@H]1CC[C@@H](CC(=O)NCC3CCCCC3)O[C@@H]1CO2	HIV Env fusion 56.6[16.7 µM] (no result: MITF TRPM1 HTS, Wnt bcat act)
C[C@H]1CCCCO[C@H](CN(C)C(=O)Nc2ccc(F)cc2)[C@@H](C)CN([C@@H](C)CO)C(=O)c2cc(NS(=O)(=O)c3cccs3)ccc2O1	none (no result: MITF TRPM1 HTS, Wnt bcat act)
COc1ccc(C(=O)Cc2nnc(C)s2)c(OC)c1	none (no result: ERAP1 inh, Cneo AK release, esBAF inh)
C[C@@H]1CN([C@@H](C)CO)C(=O)Cc2cc(NS(=O)(=O)c3cccs3)ccc2O[C@H]1CN(C)Cc1ccc(C(F)(F)F)cc1	HIV Env fusion 78[16.7 µM] (no result: MITF TRPM1 HTS, Wnt bcat act)
COc1ccc(Cc2c(-c3ccc(F)cc3)nc3ccc(Br)cn23)c(C)c1	esBAF inh 57 (no result: MITF TRPM1 HTS)
COc1ccc(NC(=O)N[C@@H]2C=C[C@@H](CC(=O)NC3CCCCC3)O[C@@H]2CO)cc1	none (no result: MITF TRPM1 HTS, Wnt bcat act)
C[C@@H]1CN([C@H](C)CO)C(=O)c2cc(NS(=O)(=O)c3ccc(Cl)cc3)ccc2O[C@@H](C)CCCCO[C@@H]1CN(C)Cc1ccc2c(c1)OCO2	HIV Env fusion 68.5![16.7 µM] (no result: MITF TRPM1 HTS, Wnt bcat act)
C=CCn1c(=O)c(C(=O)Nc2ccccc2O)c(O)c2ccccc21	none (no result: Wnt bcat act, ERAP1 inh, esBAF inh)
O=C(Nc1ccc(N2CCCC2)cc1)c1ccc(Br)o1	MITF TRPM1 HTS 84.1 (no result: Wnt bcat act, ERAP1 inh, HIV Env fusion)
Cc1cc(SCn2nnc3ccccc3c2=O)nc2ccccc12	none (no result: Cneo AK release, esBAF inh)
Cc1ccccc1-c1nc(-c2ccccn2)no1	none (no result: Cneo AK release, esBAF inh)
COc1ccc(N2C(=O)c3cccc4cccc(c34)C2=O)cc1	none
CN(CC(=O)NC(=O)Nc1ccccc1F)Cc1ccccc1F	HIV Env fusion 65.6
COc1ccccc1-c1nnc(NC(=O)C(C)Sc2nncn2C)s1 (stereo unspecified)	none (no result: Cneo AK release, esBAF inh)
O=C(c1ccccc1)N1C[C@@H]2[C@H](c3ccccc31)[C@H](CO)N2Cc1ccccc1F	none (no result: MITF TRPM1 HTS, Wnt bcat act, HIV Env fusion)
C=CCn1c(=O)c(C(=O)Nc2ccccc2C)c(O)c2ccccc21	esBAF inh 61.2
C[C@H]1CN([C@@H](C)CO)C(=O)c2cc(C#Cc3cccnc3)cnc2O[C@@H]1CN(C)C(=O)CN(C)C	none (no result: MITF TRPM1 HTS, Wnt bcat act)
C[C@H]1CN([C@@H](C)CO)C(=O)c2cccc(NS(=O)(=O)c3ccc(Cl)cc3)c2O[C@@H]1CN(C)S(=O)(=O)c1cn(C)cn1	none (no result: MITF TRPM1 HTS, Wnt bcat act, ERAP1 inh, Cneo AK release)
COC(=O)c1ccc2nc(-c3ccc(Cl)cc3)c(Cc3ccc(OC)cc3C)n2c1	none (no result: MITF TRPM1 HTS, Cneo AK release, esBAF inh)
Cc1nnc(NCc2ccco2)s1	none (no result: ERAP1 inh)
Cc1ccccc1S(=O)(=O)N1C[C@@H](O)COC[C@@H]2O[C@H](CC(=O)O)CC[C@H]21	none (no result: MITF TRPM1 HTS, Wnt bcat act)
Cc1ccc2c(c1)C(=C(C#N)C#N)CCN2	HIV Env fusion 76 (no result: Cneo AK release, esBAF inh)
CCCNC(=O)Nc1ccc2c(c1)OC[C@@H](C)N(C(C)=O)C[C@H](C)[C@@H](OC)CN(C)C2=O	none (no result: MITF TRPM1 HTS, Wnt bcat act)
C[C@@H]1CCCCO[C@@H](CN(C)C(=O)Nc2ccccc2)[C@@H](C)CN([C@H](C)CO)C(=O)c2cc(NS(C)(=O)=O)ccc2O1	none (no result: MITF TRPM1 HTS, Wnt bcat act)
COc1cc(SC)ccc1C(=O)Nc1ccc(C)cc1	Wnt bcat act 50 (no result: Cneo AK release, esBAF inh)
C[C@@H]1CCCCO[C@@H](CN(C)Cc2ccc(C(F)(F)F)cc2)[C@H](C)CN([C@@H](C)CO)C(=O)c2cc(NC(=O)c3ccccc3)ccc2O1	HIV Env fusion 56.4[16.7 µM] (no result: MITF TRPM1 HTS, Wnt bcat act)
COc1cccc(CNc2nc3cc(-c4ccc(C)cc4)sc3c(=O)n2C)c1OC	esBAF inh 54 (no result: MITF TRPM1 HTS)
Cc1nnc(NC(=O)c2cccc(S(=O)(=O)N3CCCC3)c2)s1	none
C[C@H]1CCCCO[C@H](CN(C)Cc2ccc3c(c2)OCO3)[C@@H](C)CN([C@@H](C)CO)C(=O)c2cc(NC(=O)c3ccncc3)ccc2O1	none (no result: MITF TRPM1 HTS, Wnt bcat act)
O=C(c1cc(-c2ccccc2O)on1)N1CCCCCC1	MITF TRPM1 HTS 125.1, esBAF inh 59.7
O=C(COc1ccc(F)cc1)Nc1ccc2c(c1)OCCO2	Wnt bcat act 38 (no result: esBAF inh)
CC1C(=O)N(Cc2cn(CCC3OCCCO3)nn2)CCS(=O)(=O)N1Cc1ccc(-c2ccc(F)cc2)cc1 (stereo unspecified)	none (no result: MITF TRPM1 HTS, HIV Env fusion)
CC(C)NC(=O)N[C@@H]1CC[C@H](CCNS(=O)(=O)c2ccc(F)cc2)O[C@H]1CO	none (no result: MITF TRPM1 HTS, Wnt bcat act)

Screens from PubChem.
